pIC50: −log10 of the molar value. The source made the active and inactive calls. The rule behind the calls is not given here.
Assays:
[1] = biological target: Cruzipain (Trypanosoma cruzi) (UniProt P25779); test: Competitive inhibition of Trypanosoma cruzi Cruzain using Z-FR-AMC as substrate at 100 uM preincubated for 10 mins followed by substrate addition measured every 12 secs for 5 mins by fluorescence assay relative to control
Trypanosoma cruzi [2] = test: Antiparasitic activity against bloodstream trypomastigote stage of Trypanosoma cruzi Y assessed as parasite viability after 24 hrs by Neubauer chamber analysis; format: functional, organism-based
How it was run: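 Y strain bloodstream trypomastigotes were harvested from infected LLC-MK2 cell supernatants. They were exposed to compounds at five concentrations for 24 h at 37 °C, 5% CO₂. Viable parasites were counted in a Neubauer chamber by motility. Inhibition was calculated relative to untreated cultures, and IC50 was derived by non-linear regression.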

[3] = Selectivity index, ratio of CC50 for mouse J774 cells to IC50 for bloodstream trypomastigote stage of Trypanosoma cruzi Y
[4] = Cytotoxicity against mouse J774 cells assessed as cell viability after 72 hrs by Alamar Blue assay; format: cell-based
How it was run: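 J774 macrophages were plated at 5 × 10⁴ cells/mL in RPMI + 10% FBS with gentamycin and grown 24 h at 37 °C, 5% CO₂. Compounds in DMSO (final <1%) were added at six concentrations (0.41–100 µM) in triplicate for 72 h. Viability was read by AlamarBlue at 570/600 nm after 6 h. CC50 came from three independent experiments, with gentian violet as positive control.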

Leishmania = test: Antiparasitic activity against Leishmania; format: functional
Trypanosoma cruzi [5] = test: Antiparasitic activity against amastigote stage of Trypanosoma cruzi Y in BALB/c mouse macrophages assessed as decrease in number of intracellular amastigotes incubated for 6 hrs by Giemsa staining-based optical microscopic analysis; format: functional, organism-based
How it was run: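 Peritoneal BALB/c macrophages (thioglycolate-elicited) were infected with Y strain trypomastigotes at 10:1 for 2 h and washed. Compounds at five concentrations (1–50 µM) were applied for 6 h, followed by fresh medium and 3 days of culture. Amastigotes per 100 macrophages were counted after Giemsa staining.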

Trypanosoma cruzi [6] = test: Potency index, ratio of benznidazole IC50 to compound IC50 for amastigote stage of Trypanosoma cruzi Y in BALB/c mouse macrophages; format: functional
Trypanosoma cruzi [7] = test: Antiparasitic activity against amastigote stage of Trypanosoma cruzi Y in BALB/c mouse macrophages assessed as decrease in number of intracellular amastigotes at 50 uM incubated for 6 hrs by Giemsa staining-based optical microscopic analysis; format: functional, organism-based
How it was run: (§1)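 Thioglycolate-elicited peritoneal macrophages from BALB/c mice, 2 × 10⁵ cells/well on coverslips in RPMI + 10% FBS for 24 h, then infected with Y strain trypomastigotes (10 per macrophage) for 2 h. Free parasites washed off. Compounds added at 50 µM for 6 h, medium replaced, 3 days further culture. Methanol fixation, Giemsa staining, 100 cells counted per slide. Triplicate, two independent experiments.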

Trypanosoma cruzi [8] = test: Potency index, ratio of benznidazole IC50 to compound IC50 for bloodstream trypomastigote stage of Trypanosoma cruzi Y; format: functional
Trypanosoma cruzi [9] = test: Antiparasitic activity against amastigote stage of Trypanosoma cruzi Y in BALB/c mouse macrophages assessed as decrease in number of infected cells at 50 uM incubated for 6 hrs by Giemsa staining-based optical microscopic analysis; format: functional, organism-based
How it was run: as §1

Trypanosoma cruzi [10] = test: Antichagasic activity against Trypanosoma cruzi; format: functional
Mus musculus = test: Toxicity in BALB/c mouse infected with bloodstream trypomastigote stage of Trypanosoma cruzi Y assessed as body weight loss at 100 mg/kg, po qd administered for 5 days; format: organism-based; conditions: in vivo, 120 h
Trypanosoma cruzi [11] = test: Antiparasitic activity against bloodstream trypomastigote stage of Trypanosoma cruzi Y infected in BALB/c mouse assessed as reduction of parasitemia at 100 mg/kg, po qd administered for 5 days measured on day 12 post infection relative to vehicle-treated control; format: functional; set-up: scale not given: the % may be the effect or the level left
How it was run: (§2)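 Female BALB/c mice (6 per group, randomized) were infected with 10⁴ Y strain trypomastigotes. They were dosed orally at 100 mg/kg once daily for 5 days starting day 5 post-infection. Parasitemia was counted as trypomastigotes in fresh blood. Reduction = (vehicle mean − treated mean)/vehicle mean × 100%.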

Trypanosoma cruzi [12] = test: Antiparasitic activity against bloodstream trypomastigote stage of Trypanosoma cruzi Y infected in BALB/c mouse assessed as reduction of parasitemia at 100 mg/kg, po qd administered for 5 days measured on day 10 post infection relative to vehicle-treated control; format: functional; set-up: scale not given: the % may be the effect or the level left
How it was run: as §2

Trypanosoma cruzi [13] = test: Antiparasitic activity against bloodstream trypomastigote stage of Trypanosoma cruzi Y infected in BALB/c mouse assessed as increase in survival rate by measuring mortality at 100 mg/kg, po qd administered for 5 days measured until 30 days; format: functional, organism-based
How it was run: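 Female BALB/c mice (6 per group) were infected with 10⁴ Y strain trypomastigotes. From day 5 post-infection they received 100 mg/kg orally once daily for 5 days. Controls were vehicle (untreated infected) and benznidazole 100 mg/kg. Survival was followed for 30 days after infection in one experiment.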

Sequence of Cruzipain (Trypanosoma cruzi) (P25779 123-467 limits assumed): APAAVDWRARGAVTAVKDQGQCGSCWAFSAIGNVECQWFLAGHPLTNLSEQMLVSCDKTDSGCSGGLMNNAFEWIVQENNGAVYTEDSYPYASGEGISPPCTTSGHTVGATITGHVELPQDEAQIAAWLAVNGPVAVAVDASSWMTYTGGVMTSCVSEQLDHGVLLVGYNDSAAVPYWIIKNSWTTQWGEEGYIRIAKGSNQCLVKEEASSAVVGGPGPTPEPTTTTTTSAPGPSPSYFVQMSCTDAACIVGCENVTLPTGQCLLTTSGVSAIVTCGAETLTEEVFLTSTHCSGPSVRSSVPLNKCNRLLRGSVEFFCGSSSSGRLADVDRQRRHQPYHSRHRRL

| inhibition [1] | pIC50 (Trypanosoma cruzi [2]) | SMILES | Ratio CC50/IC50 [3] | CC50 at 72 h [4] | other results |
| --- | --- | --- | --- | --- | --- |
| 49% | 4.31 | C/C(=N\N=C1/NC(=O)C(C)S1)c1ccc(Cl)c(Cl)c1 (centres undefined) | >2 | > 100 µM | – |
| 32% | < 4.30 | C/C(=N\N=C1\SC(C)C(=O)N1C)c1ccc(Cl)c(Cl)c1 (centres undefined) | – | > 100 µM | – |
| 0% | < 4.30 | C/C(=N\N=C1\SCC(=O)N1C)c1ccc(Cl)c(Cl)c1 | – | > 100 µM | – |
| 61% | < 4.30 | C/C(=N\N=C1/NC(=O)C(c2ccccc2)S1)c1ccc(Cl)c(Cl)c1 (centres undefined) | – | 96.9 µM | – |
| 49% | 4.77 | C/C(=N\N=C1/NC(=O)C(C(C)C)S1)c1ccc(Cl)c(Cl)c1 (centres undefined) | >5.9 | > 100 µM | – |
| 43% | 5.38 | C/C(=N\N=C1\SC(C)C(=O)N1c1ccccc1)c1ccc(Cl)c(Cl)c1 (centres undefined) | 6 | 26.1 µM | pIC50 (Trypanosoma cruzi [5]): 5.23; Ratio IC50 (Trypanosoma cruzi [6]): 2; Activity (Trypanosoma cruzi [7]): Active; Ratio IC50 (Trypanosoma cruzi [8]): 2; Activity (Trypanosoma cruzi [9]): Active |
| 54% | < 4.30 | C/C(=N\N=C1/NC(=O)CS1)c1ccc(Cl)c(Cl)c1 | – | 76.5 µM | – |
| 29% | 4.38 | C/C(=N\N=C1\SC(c2ccccc2)C(=O)N1C)c1ccc(Cl)c(Cl)c1 (centres undefined) | – | 97.6 µM | – |
| 24% | 5.54 | CCC1S/C(=N/N=C(\C)c2ccc(Cl)c(Cl)c2)N(c2ccccc2)C1=O (centres undefined) | 8 | 23.3 µM | pIC50 (Trypanosoma cruzi [5]): 5.49; Ratio IC50 (Trypanosoma cruzi [6]): 4; Activity (Trypanosoma cruzi [7]): Active; Ratio IC50 (Trypanosoma cruzi [8]): 3; Activity (Trypanosoma cruzi [9]): Active |
| 20% | 4.31 | CCC1S/C(=N/N=C(\C)c2ccc(Cl)c(Cl)c2)N(C)C1=O (centres undefined) | >2 | > 100 µM | – |
| 38% | < 4.30 | C/C(=N\N=C1\SC(C(C)C)C(=O)N1C)c1ccc(Cl)c(Cl)c1 (centres undefined) | – | > 100 µM | – |
| 49% | < 4.30 | CCC1S/C(=N/N=C(\C)c2ccc(Cl)c(Cl)c2)NC1=O (centres undefined) | – | 76.7 µM | – |

More lines, now with the values behind:

| SMILES | inhibition [1] | pIC50 (Trypanosoma cruzi [2]) | Ratio CC50/IC50 [3] | CC50 at 72 h [4] | other results |
| --- | --- | --- | --- | --- | --- |
| C/C(=N\N=C(\N)S)c1ccc(Cl)c(Cl)c1 | 85% | 5.15 | 1.7 | 13.4 µM | – |
| O=C(N[C@@H](Cn1ccnc1)c1ccc(Cl)cc1Cl)c1ccc(-c2nnc(-c3ccccc3)o2)cc1 | – | – | – | – | Activity (Leishmania): 60% |
| CNC(=S)N/N=C(\C)c1ccc(Cl)c(Cl)c1 | 28% | 4.95 | – | > 100 µM | – |
| C/C(=N\N=C1\SCC(=O)N1c1ccccc1)c1ccc(Cl)c(Cl)c1 | 43% | < 4.30 | – | > 100 µM | – |
| O=C(N[C@@H](Cn1ccnc1)c1ccc(-c2ccc(F)cc2)cc1F)c1ccc(-c2nnc(-c3ccccc3)o2)cc1 | – | – | – | – | Activity (Trypanosoma cruzi [10]): 100%; Activity (Leishmania): 89% |
| O=C(Cn1ccnc1[N+](=O)[O-])NCc1ccccc1 [BENZNIDAZOLE] | – | 4.97 | >9.4 | > 100 µM | Activity (Mus musculus): Non-toxic; Activity (Trypanosoma cruzi [11]): >99%; Activity (Trypanosoma cruzi [7]): Active; Activity (Trypanosoma cruzi [12]): >99%; Activity (Trypanosoma cruzi [9]): Active; Activity (Trypanosoma cruzi [13]): Active |
| CN(C)c1ccc(C(=C2C=CC(=[N+](C)C)C=C2)c2ccc(N(C)C)cc2)cc1 [GENTIAN VIOLET] | – | – | – | 0.45 µM | – |
| C/C(=N\N=C1\SC(C(C)C)C(=O)N1c1ccccc1)c1ccc(Cl)c(Cl)c1 (centres undefined) | 23% | 5.77 | >58 | > 100 µM | Activity (Mus musculus): Non-toxic; Activity (Trypanosoma cruzi [11]): 97.1%; pIC50 (Trypanosoma cruzi [5]): 5.51; Ratio IC50 (Trypanosoma cruzi [6]): 4; Activity (Trypanosoma cruzi [7]): Active; Ratio IC50 (Trypanosoma cruzi [8]): 6; Activity (Trypanosoma cruzi [12]): 86.7%; Activity (Trypanosoma cruzi [9]): Active; Activity (Trypanosoma cruzi [13]): Active |
| C/C(=N\N=C1\SC(c2ccccc2)C(=O)N1c1ccccc1)c1ccc(Cl)c(Cl)c1 (centres undefined) | 27% | 4.75 | 1.5 | 27.1 µM | – |
| C/C(=N\NC(=S)Nc1ccccc1)c1ccc(Cl)c(Cl)c1 | 0% | < 4.30 | – | > 100 µM | – |

From ChEMBL document CHEMBL3627689, “Structural design, synthesis and pharmacological evaluation of 4-thiazolidinones against Trypanosoma cruzi” (Bioorg Med Chem, 2015)
